{"source": "ChEMBL document CHEMBL3865847", "about": "“The synthesis and biological evaluation of alkyl and benzyl naphthyridinium analogs of eupolauridine as potential antimicrobial and cytotoxic agents” (Bioorg Med Chem, 2016)", "note": "pIC50: −log10 of the molar value.", "data": [{"test_system": "Candida albicans", "assay": "Antimicrobial activity against Candida albicans B311", "type": "functional", "conditions": "not given", "method_in_brief": "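Cultured in Sabouraud dextrose broth 24 h, counted by hemocytometer, diluted to 10,000 CFU/mL. Added to serially diluted samples in 96-well plates, top final concentration 50 µg/mL (≤2.5% DMSO), incubated 37 °C. Growth by A630. MIC is the lowest concentration giving 80% inhibition against controls; IC50 from concentration versus % growth plots.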", "units": {"IC50": "µg/mL", "MIC80": "µg/mL"}, "values": [{"smiles": "COc1ccc2c(c1)-c1c3c-2nccc3cc[n+]1Cc1ccccc1.[Br-]", "IC50": 16.7, "MIC80": 25}, {"smiles": "[Br-].c1ccc(C[n+]2ccc3cc(-c4ccccc4)nc4c3c2-c2ccccc2-4)cc1", "IC50": 1.5, "MIC80": 3.12}, {"smiles": "Cc1ccc2c(c1)-c1c3c-2nccc3cc[n+]1Cc1ccccc1.[Br-]", "IC50": 6.17, "MIC80": 12.5}, {"smiles": "Fc1ccc(C[n+]2ccc3ccnc4c3c2-c2ccccc2-4)c(F)c1.[Br-]", "IC50": 5.33, "MIC80": 6.25}, {"smiles": "Clc1cccc(C[n+]2ccc3ccnc4c3c2-c2ccccc2-4)c1.[Br-]", "IC50": 3, "MIC80": 6.25}]}, {"test_system": "Cryptococcus neoformans", "assay": "Antimicrobial activity against Cryptococcus neoformans ATCC 52657", "type": "functional", "conditions": "not given", "method_in_brief": "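Grown in mycophil broth 72 h, hemocytometer-counted, diluted to 200,000 CFU/mL. Exposed to diluted samples in 96-well plates, maximum final 50 µg/mL (DMSO up to 2.5%), incubated 30 °C. A630 readout. MIC is the lowest concentration inhibiting 80% of growth versus controls; IC50 read from concentration versus % growth graphs.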", "units": {"IC50": "µg/mL", "MIC80": "µg/mL"}, "values": [{"smiles": "COc1ccc2c(c1)-c1c3c-2nccc3cc[n+]1Cc1ccccc1.[Br-]", "IC50": 0.7, "MIC80": 1.56}, {"smiles": "[Br-].c1ccc(C[n+]2ccc3cc(-c4ccccc4)nc4c3c2-c2ccccc2-4)cc1", "IC50": 0.95, "MIC80": 3.12}, {"smiles": "Cc1ccc2c(c1)-c1c3c-2nccc3cc[n+]1Cc1ccccc1.[Br-]", "IC50": 0.48, "MIC80": 1.56}, {"smiles": "Fc1ccc(C[n+]2ccc3ccnc4c3c2-c2ccccc2-4)c(F)c1.[Br-]", "IC50": 0.58, "MIC80": 1.56}, {"smiles": "Clc1cccc(C[n+]2ccc3ccnc4c3c2-c2ccccc2-4)c1.[Br-]", "IC50": 0.18, "MIC80": 0.78}]}, {"test_system": "Mycobacterium intracellulare", "assay": "Antimicrobial activity against Mycobacterium intracellulare ATCC 23068", "type": "functional", "conditions": "not given", "method_in_brief": "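Mycobacterium grown 72 h in Middlebrook medium with OADC supplement, diluted 1:30 in broth. Incubated at 37 °C with diluted samples in 96-well plates, highest final 50 µg/mL, DMSO at most 2.5%. Absorbance at 630 nm. MIC = lowest concentration with 80% growth inhibition relative to controls; IC50 from concentration versus % growth plots.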", "units": {"MIC80": "µg/mL"}, "values": [{"smiles": "COc1ccc2c(c1)-c1c3c-2nccc3cc[n+]1Cc1ccccc1.[Br-]", "MIC80": 50}, {"smiles": "Cc1ccc2c(c1)-c1c3c-2nccc3cc[n+]1Cc1ccccc1.[Br-]", "MIC80": 50}, {"smiles": "Clc1cccc(C[n+]2ccc3ccnc4c3c2-c2ccccc2-4)c1.[Br-]", "MIC80": 50}]}, {"test_system": "Plasmodium falciparum", "assay": "Antimalarial activity against Plasmodium falciparum D6 infected in RBC after 48 hrs by lactate dehydrogenase assay", "type": "functional", "conditions": "D6, 48 h", "method_in_brief": "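Parasites grown in A+ human erythrocytes in RPMI 1640 with 10% A+ human serum, 25 mM HEPES, 27 mM bicarbonate, 60 µg/mL amikacin, 37 °C under 90% N2/5% O2/5% CO2. Infected cells exposed 48 h in microtiter wells, highest concentration 4.8 µg/mL. Growth read by Malstat reagent (parasite LDH) with nitro blue tetrazolium reduction, absorbance 630 nm.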", "units": {"IC50": "µg/mL"}, "values": [{"smiles": "COc1ccc2c(c1)-c1c3c-2nccc3cc[n+]1Cc1ccccc1.[Br-]", "IC50": 0.032}, {"smiles": "[Br-].c1ccc(C[n+]2ccc3cc(-c4ccccc4)nc4c3c2-c2ccccc2-4)cc1", "IC50": 0.04}, {"smiles": "Cc1ccc2c(c1)-c1c3c-2nccc3cc[n+]1Cc1ccccc1.[Br-]", "IC50": 0.062}, {"smiles": "Fc1ccc(C[n+]2ccc3ccnc4c3c2-c2ccccc2-4)c(F)c1.[Br-]", "IC50": 0.015}, {"smiles": "Clc1cccc(C[n+]2ccc3ccnc4c3c2-c2ccccc2-4)c1.[Br-]", "IC50": 0.0042}]}, {"test_system": "not listed separately", "assay": "Cytotoxicity against human SK-MEL cells assessed as cell growth inhibition after 48 hrs by neutral red dye based assay", "type": "functional", "conditions": "not given", "method_in_brief": "(§1)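 Cells kept in RPMI-1640 with 10% bovine serum and 60 µg/mL amikacin, 37 °C, 5% CO2. Seeded at 25,000 cells/well, left 24 h to adhere. Samples diluted in RPMI added, highest final concentration 10 µg/mL. Growth measured by neutral red uptake after 48 h exposure.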", "units": {"IC50": "µg/mL"}, "values": [{"smiles": "COc1ccc2c(c1)-c1c3c-2nccc3cc[n+]1Cc1ccccc1.[Br-]", "IC50": 1.5}, {"smiles": "[Br-].c1ccc(C[n+]2ccc3cc(-c4ccccc4)nc4c3c2-c2ccccc2-4)cc1", "IC50": 0.7}, {"smiles": "Cc1ccc2c(c1)-c1c3c-2nccc3cc[n+]1Cc1ccccc1.[Br-]", "IC50": 1.4}, {"smiles": "Fc1ccc(C[n+]2ccc3ccnc4c3c2-c2ccccc2-4)c(F)c1.[Br-]", "IC50": 6.2}, {"smiles": "Clc1cccc(C[n+]2ccc3ccnc4c3c2-c2ccccc2-4)c1.[Br-]", "IC50": 1.15}]}, {"test_system": "not listed separately", "assay": "Cytotoxicity against human KB cells assessed as cell growth inhibition after 48 hrs by neutral red dye based assay", "type": "functional", "conditions": "not given", "method_in_brief": "as §1", "units": {"IC50": "µg/mL"}, "values": [{"smiles": "COc1ccc2c(c1)-c1c3c-2nccc3cc[n+]1Cc1ccccc1.[Br-]", "IC50": 0.2}, {"smiles": "[Br-].c1ccc(C[n+]2ccc3cc(-c4ccccc4)nc4c3c2-c2ccccc2-4)cc1", "IC50": 1}, {"smiles": "Cc1ccc2c(c1)-c1c3c-2nccc3cc[n+]1Cc1ccccc1.[Br-]", "IC50": 0.52}, {"smiles": "Clc1cccc(C[n+]2ccc3ccnc4c3c2-c2ccccc2-4)c1.[Br-]", "IC50": 0.68}]}, {"test_system": "not listed separately", "assay": "Cytotoxicity against human BT549 cells assessed as cell growth inhibition after 48 hrs by neutral red dye based assay", "type": "functional", "conditions": "BT-549, 48 h", "method_in_brief": "as §1", "units": {"IC50": "µg/mL"}, "values": [{"smiles": "COc1ccc2c(c1)-c1c3c-2nccc3cc[n+]1Cc1ccccc1.[Br-]", "IC50": 1.1}, {"smiles": "[Br-].c1ccc(C[n+]2ccc3cc(-c4ccccc4)nc4c3c2-c2ccccc2-4)cc1", "IC50": 1.2}, {"smiles": "Cc1ccc2c(c1)-c1c3c-2nccc3cc[n+]1Cc1ccccc1.[Br-]", "IC50": 1.8}, {"smiles": "Clc1cccc(C[n+]2ccc3ccnc4c3c2-c2ccccc2-4)c1.[Br-]", "IC50": 1.6}]}, {"test_system": "not listed separately", "assay": "Cytotoxicity against human SKOV3 cells assessed as cell growth inhibition after 48 hrs by neutral red dye based assay", "type": "functional", "conditions": "SK-OV-3, 48 h", "method_in_brief": "as §1", "units": {"IC50": "µg/mL"}, "values": [{"smiles": "COc1ccc2c(c1)-c1c3c-2nccc3cc[n+]1Cc1ccccc1.[Br-]", "IC50": 0.15}, {"smiles": "[Br-].c1ccc(C[n+]2ccc3cc(-c4ccccc4)nc4c3c2-c2ccccc2-4)cc1", "IC50": 0.25}, {"smiles": "Cc1ccc2c(c1)-c1c3c-2nccc3cc[n+]1Cc1ccccc1.[Br-]", "IC50": 0.58}, {"smiles": "Fc1ccc(C[n+]2ccc3ccnc4c3c2-c2ccccc2-4)c(F)c1.[Br-]", "IC50": 2.8}, {"smiles": "Clc1cccc(C[n+]2ccc3ccnc4c3c2-c2ccccc2-4)c1.[Br-]", "IC50": 0.055}]}, {"test_system": "not listed separately", "assay": "Cytotoxicity against African green monkey Vero cells assessed as cell growth inhibition at 10 ug/ml after 48 hrs by neutral red dye based assay", "type": "toxicity", "conditions": "chlorocebus sabaeus", "method_in_brief": "as §1", "values": [{"smiles": "COc1ccc2c(c1)-c1c3c-2nccc3cc[n+]1Cc1ccccc1.[Br-]", "Activity": "Non-Toxic"}, {"smiles": "[Br-].c1ccc(C[n+]2ccc3cc(-c4ccccc4)nc4c3c2-c2ccccc2-4)cc1", "Activity": "Non-Toxic"}, {"smiles": "Cc1ccc2c(c1)-c1c3c-2nccc3cc[n+]1Cc1ccccc1.[Br-]", "Activity": "Non-Toxic"}, {"smiles": "Fc1ccc(C[n+]2ccc3ccnc4c3c2-c2ccccc2-4)c(F)c1.[Br-]", "Activity": "Non-Toxic"}, {"smiles": "Clc1cccc(C[n+]2ccc3ccnc4c3c2-c2ccccc2-4)c1.[Br-]", "Activity": "Non-Toxic"}]}, {"test_system": "not listed separately", "assay": "Inhibition of Candida albicans DNA topoisomerase 1 using pHOT1 as substrate after 30 mins by agarose gel electrophoresis", "conditions": "not given", "method_in_brief": "(§2)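 Relaxation of supercoiled to relaxed DNA by TopoI measured with a commercial TopoI drug kit following kit protocol. IC50 calculated from dose-response curves of % inhibition versus concentration.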", "units": {"IC50": "µg/mL"}, "values": [{"smiles": "COc1ccc2c(c1)-c1c3c-2nccc3cc[n+]1Cc1ccccc1.[Br-]", "IC50": 5.75}, {"smiles": "[Br-].c1ccc(C[n+]2ccc3cc(-c4ccccc4)nc4c3c2-c2ccccc2-4)cc1", "IC50": 4.3}, {"smiles": "Cc1ccc2c(c1)-c1c3c-2nccc3cc[n+]1Cc1ccccc1.[Br-]", "IC50": 15}, {"smiles": "Fc1ccc(C[n+]2ccc3ccnc4c3c2-c2ccccc2-4)c(F)c1.[Br-]", "IC50": 32}, {"smiles": "Clc1cccc(C[n+]2ccc3ccnc4c3c2-c2ccccc2-4)c1.[Br-]", "IC50": 21}]}, {"molecular_target": "T1, DNA topoisomerase 1 (Homo sapiens, UniProt P11387)", "T1 sequence (P11387 whole entry)": "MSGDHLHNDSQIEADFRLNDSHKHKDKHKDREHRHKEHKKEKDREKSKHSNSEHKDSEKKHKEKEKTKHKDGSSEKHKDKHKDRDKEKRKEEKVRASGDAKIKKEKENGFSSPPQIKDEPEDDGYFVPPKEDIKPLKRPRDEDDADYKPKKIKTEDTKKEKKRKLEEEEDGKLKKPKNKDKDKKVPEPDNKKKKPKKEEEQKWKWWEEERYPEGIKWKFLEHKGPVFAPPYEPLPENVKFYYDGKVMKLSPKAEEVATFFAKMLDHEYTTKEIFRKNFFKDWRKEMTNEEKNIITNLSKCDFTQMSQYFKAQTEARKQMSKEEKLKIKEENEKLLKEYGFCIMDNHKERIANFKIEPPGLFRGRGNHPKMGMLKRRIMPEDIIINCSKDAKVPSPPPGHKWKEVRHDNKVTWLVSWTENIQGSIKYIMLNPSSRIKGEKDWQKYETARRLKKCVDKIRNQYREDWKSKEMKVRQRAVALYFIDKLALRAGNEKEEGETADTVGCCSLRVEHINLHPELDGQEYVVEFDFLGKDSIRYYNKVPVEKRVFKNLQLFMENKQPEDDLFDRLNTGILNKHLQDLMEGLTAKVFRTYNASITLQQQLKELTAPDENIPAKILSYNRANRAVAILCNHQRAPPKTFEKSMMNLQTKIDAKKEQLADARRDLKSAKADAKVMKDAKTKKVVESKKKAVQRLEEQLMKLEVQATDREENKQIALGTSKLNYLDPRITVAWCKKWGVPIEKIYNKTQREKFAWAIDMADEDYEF", "assay": "Inhibition of human DNA topoisomerase 1 using pHOT1 as substrate after 30 mins by agarose gel electrophoresis", "conditions": "not given", "method_in_brief": "as §2", "values": [{"smiles": "COc1ccc2c(c1)-c1c3c-2nccc3cc[n+]1Cc1ccccc1.[Br-]", "pIC50": 4.91}, {"smiles": "[Br-].c1ccc(C[n+]2ccc3cc(-c4ccccc4)nc4c3c2-c2ccccc2-4)cc1", "pIC50": 5.01}, {"smiles": "Cc1ccc2c(c1)-c1c3c-2nccc3cc[n+]1Cc1ccccc1.[Br-]", "pIC50": 4.35}, {"smiles": "Fc1ccc(C[n+]2ccc3ccnc4c3c2-c2ccccc2-4)c(F)c1.[Br-]", "pIC50": 3.96}, {"smiles": "Clc1cccc(C[n+]2ccc3ccnc4c3c2-c2ccccc2-4)c1.[Br-]", "pIC50": 4.27}]}, {"test_system": "not listed separately", "assay": "Selectivity index, ratio of IC50 for human DNA topoisomerase 1 to IC50 for Candida albicans DNA topoisomerase 1", "conditions": "not given", "values": [{"smiles": "COc1ccc2c(c1)-c1c3c-2nccc3cc[n+]1Cc1ccccc1.[Br-]", "Ratio IC50": 1.15}, {"smiles": "[Br-].c1ccc(C[n+]2ccc3cc(-c4ccccc4)nc4c3c2-c2ccccc2-4)cc1", "Ratio IC50": 0.98}, {"smiles": "Cc1ccc2c(c1)-c1c3c-2nccc3cc[n+]1Cc1ccccc1.[Br-]", "Ratio IC50": 0.86}, {"smiles": "Fc1ccc(C[n+]2ccc3ccnc4c3c2-c2ccccc2-4)c(F)c1.[Br-]", "Ratio IC50": 0.71}, {"smiles": "Clc1cccc(C[n+]2ccc3ccnc4c3c2-c2ccccc2-4)c1.[Br-]", "Ratio IC50": 0.95}]}]}
